# Laboratory results taken from ChEMBL document CHEMBL5608194, “Novel neuroprotective 5,6-dihydropyrido[2',1':2,3]imidazo[4,5-c]quinoline derivatives acting through cholinesterase inhibition and CB2 signaling modulation” (Eur J Med Chem, 2024).
# Activity calls are given as the source filed them. The rule behind the calls is not given here.
# Columns and labels:
# SH-SY5Y [1] = test: Neuroprotective activity against MPP+ induced cell death in human SH-SY5Y cells assessed as cell death at 1 uM by YOPRO-1 staining based assay; type: functional
# How it was run: (§1)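 Neuron-like SH-SY5Y co-treated with compound and 5 mM MPP+ for 24 h; centrifuged at 500 × g, medium replaced by 1 μM YO-PRO1 in PBS for 15 min at room temperature; fluorescence 488/530 nm; MPP+ signal set to 100 %; triplicates on at least three independent days.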
# SH-SY5Y [2] = test: Neuroprotective activity against ATRA-differentiated and 3-NPA induced cell death in human SH-SY5Y cells assessed as cell death at 0.1 uM incubated for 48 hrs by propidium iodide staining based fluorescence assay (reference value: 100%); type: functional
# How it was run: (§2)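 ATRA-differentiated SH-SY5Y co-treated with compound and 20 mM 3-nitropropionic acid for 48 h; cell death by propidium iodide fluorescence, 3-NPA-treated signal set to 100 %.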
# [3] = Selectivity index, ratio of IC50 for electric eel AChE to IC50 for equine serum BChE
# How it was run: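 Ratio of IC50 values from modified Ellman spectrophotometric assays with electric eel AChE and equine serum BChE. Each used enzyme at 0.2 U/mL final, acetylthiocholine or butyrylthiocholine at 40 μM, and DTNB at 100 μM. Inhibitors were dissolved in DMSO, diluted in water, and tested at five concentrations in triplicate. IC50 came from regression of v0/vi against inhibitor concentration.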
# SH-SY5Y [4] = test: Neuroprotective activity against ATRA-differentiated and MPP+ induced cell death in human SH-SY5Y cells assessed as cell death at 10 uM incubated for 24 hrs by propidium iodide staining based fluorescence assay (reference value: 100%); type: functional
# How it was run: (§3)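 ATRA-differentiated SH-SY5Y co-treated with compound and 5 mM MPP+ for 24 h; cell death by propidium iodide fluorescence, MPP+-treated signal set to 100 %.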
# SH-SY5Y [5] = test: Neuroprotective activity against MPP+ induced cell death in human SH-SY5Y cells assessed as cell death at 10 uM by YOPRO-1 staining based assay; type: functional; how it was run: as §1
# Acetylcholinesterase = Acetylcholinesterase (Electrophorus electricus, UniProt O42275); test: Inhibition of electric eel AChE using acetylthiocholine as substrate by Ellman's method
# Acetylcholinesterase, sequence (O42275 whole entry): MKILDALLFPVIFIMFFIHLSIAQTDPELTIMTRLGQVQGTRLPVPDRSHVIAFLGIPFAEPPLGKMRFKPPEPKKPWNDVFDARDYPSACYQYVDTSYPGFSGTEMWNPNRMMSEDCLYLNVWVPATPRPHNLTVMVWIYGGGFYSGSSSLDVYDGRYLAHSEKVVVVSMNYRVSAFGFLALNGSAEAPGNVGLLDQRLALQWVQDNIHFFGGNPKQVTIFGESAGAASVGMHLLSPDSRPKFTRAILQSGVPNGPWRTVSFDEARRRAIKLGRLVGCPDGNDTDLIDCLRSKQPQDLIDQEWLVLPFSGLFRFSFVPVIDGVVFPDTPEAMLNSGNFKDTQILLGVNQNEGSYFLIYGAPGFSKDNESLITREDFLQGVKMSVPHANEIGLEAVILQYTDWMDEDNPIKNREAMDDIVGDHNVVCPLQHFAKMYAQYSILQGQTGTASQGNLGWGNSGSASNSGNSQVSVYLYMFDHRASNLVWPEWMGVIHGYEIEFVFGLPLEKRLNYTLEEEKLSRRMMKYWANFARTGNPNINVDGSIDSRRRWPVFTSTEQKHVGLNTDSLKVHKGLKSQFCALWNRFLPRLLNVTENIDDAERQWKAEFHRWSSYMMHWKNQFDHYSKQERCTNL
# SH-SY5Y [6] = test: Inhibition of MPP+ induced mitochondrial depolarization in human SH-SY5Y cells at 1 uM incubated for 2 hrs by JC10 staining based confocal laser scanning microscopy; type: functional
# How it was run: (§4)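 ATRA-differentiated SH-SY5Y co-treated with 5 mM MPP+ and compound for 2 h; mitochondrial membrane potential by JC10 ratiometric red/green signal (plate) and confocal imaging of JC10-stained cells (50 000 cells/well slides); DMSO control set to 100 %; triplicates on three independent days.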
# SH-SY5Y [7] = test: Inhibition of MPP+ induced mitochondrial superoxide radical production in human SH-SY5Y cells at 10 uM incubated for 24 hrs by MitoSOX staining based microplate reader assay (reference value: 100%); type: functional
# How it was run: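 Neuron-like SH-SY5Y (20 000 cells/well) co-treated with 5 mM MPP+ and compound for 24 h; plates centrifuged, medium replaced by 5 μM MitoSOX in HBSS, 30 min at 37 °C, fluorescence 500/580 nm; MPP+ signal set to 100 %; triplicates on at least four independent days.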
# SH-SY5Y [8] = test: Neuroprotective activity against ATRA-differentiated and 3-NPA induced cell death in human SH-SY5Y cells assessed as cell death at 10 uM incubated for 48 hrs by propidium iodide staining based fluorescence assay (reference value: 100%); type: functional; how it was run: as §2
# SH-SY5Y [9] = test: Inhibition of MPP+ induced superoxide radical production in human SH-SY5Y cells at 10 uM incubated for 24 hrs by microplate reader assay (reference value: 100%); type: functional
# How it was run: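 Neuron-like SH-SY5Y co-treated with 5 mM MPP+ and compound for 24 h; centrifuged at 500 × g, medium replaced with 10 μM dihydroethidium in PBS for 30 min, fluorescence 500/580 nm; MPP+ signal set to 100 %; triplicates on at least four independent days.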
# SH-SY5Y [10] = test: Neuroprotective activity against MPP+ induced cell death in human SH-SY5Y cells assessed as cell death at 1 uM incubated for 24 hrs by Cas-3, 7 staining based assay; type: functional
# How it was run: (§5)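 Caspase-3/7 activation with Ac-DEVD-AFC substrate after 24 h co-treatment of neuron-like SH-SY5Y with compound and 5 mM MPP+; MPP+ signal set to 100 %; triplicates on at least three independent days.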
# SH-SY5Y [11] = test: Neuroprotective activity against MPP+ induced cell death in human SH-SY5Y cells assessed as cell death at 10 uM incubated for 24 hrs by Cas-3, 7 staining based assay; type: functional; how it was run: as §5
# SH-SY5Y [12] = test: Neuroprotective activity against ATRA-differentiated and 3-NPA induced cell death in human SH-SY5Y cells assessed as cell death at 1 uM incubated for 48 hrs by propidium iodide staining based fluorescence assay (reference value: 100%); type: functional; how it was run: as §2
# Cholinesterase = Cholinesterase (Equus caballus, UniProt P81908); test: Inhibition of equine serum BChE using butyrylthiocholine as substrate by Ellman's method
# Cholinesterase, sequence (P81908 whole entry): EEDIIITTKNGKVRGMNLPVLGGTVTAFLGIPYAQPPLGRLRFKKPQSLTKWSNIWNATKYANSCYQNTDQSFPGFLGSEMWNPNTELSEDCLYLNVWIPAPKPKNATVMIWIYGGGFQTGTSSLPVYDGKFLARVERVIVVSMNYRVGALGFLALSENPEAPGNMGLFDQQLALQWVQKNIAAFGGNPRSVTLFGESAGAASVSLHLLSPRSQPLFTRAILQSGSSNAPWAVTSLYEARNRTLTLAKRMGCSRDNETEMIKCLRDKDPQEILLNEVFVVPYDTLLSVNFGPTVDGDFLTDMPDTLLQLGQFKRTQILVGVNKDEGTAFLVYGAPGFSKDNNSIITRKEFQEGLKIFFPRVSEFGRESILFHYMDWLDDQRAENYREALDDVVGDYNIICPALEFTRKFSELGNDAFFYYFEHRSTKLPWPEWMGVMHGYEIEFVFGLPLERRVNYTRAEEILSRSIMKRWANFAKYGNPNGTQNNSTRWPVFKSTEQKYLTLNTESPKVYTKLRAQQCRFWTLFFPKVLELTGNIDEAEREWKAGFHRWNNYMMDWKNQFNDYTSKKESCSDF
# How it was run: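 Equine serum BChE (0.2 U/mL final) with 40 μM butyrylthiocholine and 100 μM DTNB, modified Ellman spectrophotometry; compounds from DMSO diluted in water, five inhibitor concentrations; IC50 from regression of v0/vi versus inhibitor concentration; triplicate.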
# SH-SY5Y [13] = test: Neuroprotective activity against ATRA-differentiated and MPP+ induced cell death in human SH-SY5Y cells assessed as cell death at 0.1 uM incubated for 24 hrs by propidium iodide staining based fluorescence assay (reference value: 100%); type: functional; how it was run: as §3
# SH-SY5Y [14] = test: Neuroprotective activity against ATRA-differentiated and MPP+ induced cell death in human SH-SY5Y cells assessed as cell death at 10 uM by LDH release assay (reference value: 100%); type: functional
# How it was run: (§6)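 ATRA-differentiated SH-SY5Y co-treated with 5 mM MPP+ and compound; cell death by commercial LDH release kit; MPP+ value set to 100 %; triplicates on at least three independent days.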
# SH-SY5Y [15] = test: Neuroprotective activity against ATRA-differentiated and MPP+ induced cell death in human SH-SY5Y cells assessed as cell death at 1 uM by LDH release assay (reference value: 100%); type: functional; how it was run: as §6
# SH-SY5Y [16] = test: Inhibition of MPP+ induced superoxide radical production in ATRA-differentiated human SH-SY5Y cells at 1 uM incubated for 24 hrs by MitoSOX staining based confocal laser scanning microscopy; type: functional, cell-based
# How it was run: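 50 000 cells seeded on chamber slides, ATRA-differentiated, co-treated with 5 mM MPP+ and compound for 24 h, then stained with MitoSOX and imaged by confocal laser-scanning microscopy (63× objective).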
# SH-SY5Y [17] = test: Cytotoxicity against human SH-SY5Y cells assessed as cell death at 10 uM incubated for 72 hrs by propidium iodide staining based fluorescence assay; type: toxicity
# How it was run: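 SH-SY5Y differentiated to neuron-like phenotype with 10 μM all-trans retinoic acid for 48 h, 20 000 cells/well. Compounds from DMSO stocks (DMSO ≤0.5 %) added, then 72 h exposure. Control wells lysed with 1 % Triton X-100 for 1 min, then all wells stained with propidium iodide for fluorescence read-out. Dead-cell proportion expressed relative to Triton X-100-treated control.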
# SH-SY5Y [18] = test: Neuroprotective activity against ATRA-differentiated and MPP+ induced cell death in human SH-SY5Y cells assessed as cell death at 1 uM incubated for 24 hrs by propidium iodide staining based fluorescence assay (reference value: 100%); type: functional; how it was run: as §3
# SH-SY5Y [19] = test: Potentiation of MPP+ induced toxicity in human SH-SY5Y cells assessed as increase in cell death at 10 uM; type: cell-based
# How it was run: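 Neuron-like SH-SY5Y co-treated for 24 h with 5 mM MPP+, compound and CB2 inverse agonist AM630 or antagonist SR144528 at 0.1, 1 or 10 μM; CB2 ligands also tested alone and with MPP+; cell death read-out; triplicates on three independent days.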
# SH-SY5Y [20] = test: Cytotoxicity against human SH-SY5Y cells at 10 uM; type: toxicity, cell-based
# How it was run: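 SH-SY5Y differentiated to neuron-like phenotype with 10 μM all-trans retinoic acid for 48 h, 20 000 cells/well, then exposed to compound for 72 h (DMSO ≤0.5 %). Propidium iodide exclusion fluorescence; dead-cell proportion expressed relative to Triton X-100 (1 %, 1 min) lysed control.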
# SH-SY5Y [21] = test: Neuroprotective activity against MPP+ induced cell death in human SH-SY5Y cells assessed as decrease in PARP1 cleavage at 1 to 10 uM incubated for 24 hrs by immunoblotting analysis; type: functional, cell-based; settings: dose 1-10 µM
# SH-SY5Y [22] = test: Inhibition of MPP+ induced mitochondrial depolarization in human SH-SY5Y cells at 0.1 to 1 uM incubated for 2 hrs by JC10 staining based confocal laser scanning microscopy; type: functional, cell-based; settings: dose 0.1-1 µM; how it was run: as §4
# [23] = target: Mitogen-activated protein kinase; ERK1/ERK2 (Homo sapiens) (UniProt P27361+P28482); test: Inhibition of MPP+ induced ERK1/2 phosphorylation in human SH-SY5Y cells at 10 uM incubated for 24 hrs by Western blotting analysis; type: cell-based
# Mitogen-activated protein kinase; ERK1/ERK2 (Homo sapiens), sequence (P27361 whole entry, looked up): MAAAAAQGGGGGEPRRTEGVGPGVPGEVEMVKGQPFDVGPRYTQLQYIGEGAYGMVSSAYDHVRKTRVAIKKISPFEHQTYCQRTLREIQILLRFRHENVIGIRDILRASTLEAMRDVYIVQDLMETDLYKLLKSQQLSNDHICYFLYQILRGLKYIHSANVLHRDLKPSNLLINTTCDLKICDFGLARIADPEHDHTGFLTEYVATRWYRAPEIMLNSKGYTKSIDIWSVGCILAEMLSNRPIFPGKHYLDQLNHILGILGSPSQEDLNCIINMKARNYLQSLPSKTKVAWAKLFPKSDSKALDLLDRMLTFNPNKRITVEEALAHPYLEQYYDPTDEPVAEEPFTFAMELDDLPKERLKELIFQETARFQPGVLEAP
# Mitogen-activated protein kinase; ERK1/ERK2 (Homo sapiens), sequence (P28482 whole entry, looked up): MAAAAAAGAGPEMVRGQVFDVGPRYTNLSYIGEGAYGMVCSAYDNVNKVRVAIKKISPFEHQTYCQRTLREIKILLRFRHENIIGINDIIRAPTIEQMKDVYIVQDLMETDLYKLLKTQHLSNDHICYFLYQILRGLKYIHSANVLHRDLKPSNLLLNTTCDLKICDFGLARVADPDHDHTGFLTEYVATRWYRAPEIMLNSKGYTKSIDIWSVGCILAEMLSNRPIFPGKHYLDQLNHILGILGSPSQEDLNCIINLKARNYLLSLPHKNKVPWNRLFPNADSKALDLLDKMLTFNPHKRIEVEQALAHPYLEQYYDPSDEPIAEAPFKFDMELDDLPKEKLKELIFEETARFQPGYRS
# How it was run: (§7)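 ATRA-differentiated neuron-like SH-SY5Y co-treated with 5 mM MPP+ and compound for 24 h, lysed in RIPA buffer, SDS-PAGE, transfer to nitrocellulose, immunoblot for p-Akt (Ser473) and ERK1/2; HSP90 and β-actin loading controls; ECL chemiluminescence imaged by CCD camera.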
# SH-SY5Y [24] = test: Inhibition of MPP+ induced Akt phosphorylation at Ser473 residues in human SH-SY5Y cells at 1 to 10 uM incubated for 24 hrs by Western blotting analysis; type: cell-based; settings: dose 1-10 µM; how it was run: as §7
Structure (SMILES),Activity (SH-SY5Y [2]) [%],Ratio IC50 [3],Activity (SH-SY5Y [4]) [%],Activity (SH-SY5Y [5]) [%],IC50 (Acetylcholinesterase) [µM],inhibition at 10 µM (SH-SY5Y [7]) [%],Activity (SH-SY5Y [8]) [%],inhibition at 10 µM (SH-SY5Y [9]) [%],Activity (SH-SY5Y [12]) [%],IC50 (Cholinesterase) [µM],Activity (SH-SY5Y [13]) [%],Activity (SH-SY5Y [14]) [%],Activity (SH-SY5Y [17]) [%],Activity (SH-SY5Y [18]) [%],Activity (SH-SY5Y [19]),Activity (SH-SY5Y [20]),other results
Brc1ccc2nc3c(n2c1)C1(CCCC1)Nc1ccccc1-3,78.4,2.51,27.5,43.5,27,41.3,59.7,52.2,63.9,10.7,66.4,51.9,12.2,31.8,,,Activity (SH-SY5Y [1]): 47.3%; inhibition at 1 µM (SH-SY5Y [6]): 78.5%; Activity (SH-SY5Y [10]): 49.4%; Activity (SH-SY5Y [11]): 72.6%; Activity (SH-SY5Y [15]): 58.5%; inhibition (SH-SY5Y [16]): Active
COc1ccc(C(=O)c2c(C)n(CCN3CCOCC3)c3cc(I)ccc23)cc1,,,,,,,,,,,,,,,> 12%,Toxic,
Cc1ccc(Cn2nc(C(=O)N[C@@H]3C(C)(C)[C@@H]4CC[C@@]3(C)C4)cc2-c2ccc(Cl)c(C)c2)cc1,,,,,,,,,,,,,,,Toxic,Non-Toxic,
O=c1c2ccccc2[se]n1-c1ccccc1 [EBSELEN],118.7,1.05,27.5,53.4,12.7,63.3,132.9,57.1,112,12.1,99.5,59.2,18.3,80,,,Activity (SH-SY5Y [21]): Active; inhibition (SH-SY5Y [22]): inactive; inhibition [23]: inactive; inhibition (SH-SY5Y [24]): inactive
